Values after ≈ are worked out from the molar mass of the structure shown.
Columns and labels:
[1] = target: Estrogen receptor beta (Homo sapiens) (UniProt Q92731); assay: Agonist activity at ERbeta expressed in human HEK293 cells assessed as induction of estrogenic response at 10 to 100 ug/mL by luciferase reporter gene assay relative to 17beta estradiol; type: functional, cell-based
[2] = target: T1, Estrogen receptor (Homo sapiens) (UniProt P03372); assay: Agonist activity at ERalpha expressed in human HEK293 cells assessed as induction of estrogenic response at 10 to 100 ug/mL by luciferase reporter gene assay relative to 17beta estradiol; type: functional, cell-based
T1 sequence (whole entry): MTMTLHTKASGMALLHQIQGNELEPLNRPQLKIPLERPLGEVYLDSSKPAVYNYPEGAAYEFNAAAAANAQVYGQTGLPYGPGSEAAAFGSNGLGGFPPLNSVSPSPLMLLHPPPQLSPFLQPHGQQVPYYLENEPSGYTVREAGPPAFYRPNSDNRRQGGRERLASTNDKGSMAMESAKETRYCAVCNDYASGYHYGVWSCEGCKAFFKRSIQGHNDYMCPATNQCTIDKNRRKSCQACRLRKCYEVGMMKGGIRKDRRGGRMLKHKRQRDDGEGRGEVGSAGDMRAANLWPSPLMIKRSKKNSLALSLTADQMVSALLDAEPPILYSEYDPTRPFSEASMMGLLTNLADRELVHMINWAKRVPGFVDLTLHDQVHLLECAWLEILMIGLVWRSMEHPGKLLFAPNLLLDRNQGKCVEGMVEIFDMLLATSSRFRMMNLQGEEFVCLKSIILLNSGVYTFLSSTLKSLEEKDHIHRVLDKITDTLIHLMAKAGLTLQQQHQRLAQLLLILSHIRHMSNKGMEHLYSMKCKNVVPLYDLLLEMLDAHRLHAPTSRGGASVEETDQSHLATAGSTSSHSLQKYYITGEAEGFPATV

[3] = Inhibition of luminol-induced chemiluminescence of reactive oxygen metabolites in opsonized zymosan-induced human PMNC by chemiluminescence assay; type: functional
In short: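 PMNs from buffy coats of healthy volunteers, isolated on Ficoll-Hypaque and suspended in HBSS. Cells were mixed with a dilution range of sample plus luminol (0.1 mM), then activated with human-serum-opsonized zymosan (0.8 mg/mL). Luminescence read every 2 min over 30 min. Inhibition calculated from maximum peak levels against a control of cells, luminol and buffer.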

[4] = Superoxide scavenging activity by chemiluminescence assay
In short: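 Cell-free xanthine oxidase system in PBS pH 7.4 with a serial dilution of sample. Added hypoxanthine (final 1 mM), lucigenin (0.1 mM), and either buffer or SOD (10 U/mL); started with xanthine oxidase (10 mU/mL). Chemiluminescence read each minute for 15 min. Activity taken from the SOD-inhibitable signal. Uric acid formation at 290 nm checked for direct xanthine oxidase effects.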

Chain of Estrogen receptor beta (Homo sapiens) (Q92731 whole entry): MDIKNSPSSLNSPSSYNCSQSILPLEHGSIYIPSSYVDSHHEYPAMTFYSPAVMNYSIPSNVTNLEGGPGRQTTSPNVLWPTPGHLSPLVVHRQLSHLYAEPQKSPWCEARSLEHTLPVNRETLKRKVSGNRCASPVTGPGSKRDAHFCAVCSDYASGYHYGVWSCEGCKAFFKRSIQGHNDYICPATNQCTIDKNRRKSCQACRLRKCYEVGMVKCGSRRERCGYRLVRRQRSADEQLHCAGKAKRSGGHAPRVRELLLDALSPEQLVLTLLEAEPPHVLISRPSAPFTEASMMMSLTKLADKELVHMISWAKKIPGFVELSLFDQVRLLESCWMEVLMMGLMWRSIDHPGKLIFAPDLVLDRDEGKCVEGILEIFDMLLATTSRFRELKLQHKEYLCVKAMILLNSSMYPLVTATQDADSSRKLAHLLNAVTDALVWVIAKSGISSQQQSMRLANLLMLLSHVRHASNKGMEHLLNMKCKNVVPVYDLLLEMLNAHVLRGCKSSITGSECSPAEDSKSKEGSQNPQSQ

Activity [1] [%] | Activity [2] [%] | IC50 [3] [µg/mL] | IC50 [4] [µg/mL] | SMILES
20 | 20 | – | – | COc1c(O)c(CC=C(C)C)c(O)c2c1O[C@@H](c1ccccc1)CC2=O
20 | 20 | 3.2 | 3 (≈ 8.46 µM) | COc1c(O)c(CC=C(C)C)c2c(c1O)C(=O)C[C@@H](c1ccccc1)O2 [AGRANDOL]
20 | 20 | 13 | 0.2 (≈ 0.819 µM) | CC1(C)C=Cc2c(c(O)cc3oc(=O)ccc23)O1 [CEDRECOUMARIN A]
– | – | 4 | 3 (≈ 6.84 µM) | CO[C@]1(CC=C(C)C)C(=O)[C@@](O)(C(=O)/C=C/c2ccccc2)C(=O)C(CC=C(C)C)=C1O [MICROFOLIAN]

From ChEMBL document CHEMBL1150643, “Bioactive constituents of Cedrelopsis microfoliata” (J Nat Prod, 2002)
